Reference: ChEMBL document CHEMBL4387708, “Enhancement of Benzothiazoles as Pteridine Reductase-1 Inhibitors for the Treatment of Trypanosomatidic Infections” (J Med Chem, 2019)
The source made the active and inactive calls. The rule behind the calls is not given here.

What was measured:
Trypanosoma brucei [1] = test: Growth inhibition of Trypanosoma brucei bloodstream forms measured after 72 hrs by resazurin-based fluorescence assay; type: organism-based
How it was run: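 Mid-log bloodstream-form T. brucei were seeded at a final 5 x 10^3/mL in supplemented HMI-9 with serial compound dilutions. Cultures ran 72 h at 37 °C, 5% CO₂, then 4 h more after resazurin. Fluorescence was read at ex 540/em 620 nm, and EC₅₀ was fitted by non-linear regression.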

Cytochrome P450 3A4 = Cytochrome P450 3A4 (Homo sapiens, UniProt P08684); test: Inhibition of human CYP3A4 expressed in baculovirus infected insect cells using beetle D-luciferin as substrate preincubated for 30 mins followed by NADPH addition and measured after 30 mins by CYP450-Glo assay
Sequence of Cytochrome P450 3A4 (P08684 whole entry): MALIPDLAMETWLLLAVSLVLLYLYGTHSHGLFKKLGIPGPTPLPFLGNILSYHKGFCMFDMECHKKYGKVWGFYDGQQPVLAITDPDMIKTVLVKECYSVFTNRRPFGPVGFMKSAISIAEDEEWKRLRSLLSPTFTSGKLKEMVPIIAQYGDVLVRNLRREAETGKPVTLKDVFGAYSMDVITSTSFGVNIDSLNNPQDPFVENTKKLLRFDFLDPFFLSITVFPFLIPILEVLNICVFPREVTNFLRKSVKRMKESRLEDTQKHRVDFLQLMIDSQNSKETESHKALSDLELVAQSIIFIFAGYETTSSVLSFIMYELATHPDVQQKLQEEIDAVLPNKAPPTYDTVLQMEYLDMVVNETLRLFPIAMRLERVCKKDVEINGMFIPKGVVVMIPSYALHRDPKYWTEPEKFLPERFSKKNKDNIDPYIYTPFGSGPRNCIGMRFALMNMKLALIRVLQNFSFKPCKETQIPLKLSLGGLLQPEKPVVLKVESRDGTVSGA

[2] = Selectivity ratio of IC50 for Leishmania major pteridine reductase 1 to IC50 for N-terminal His-tagged Trypanosoma brucei pteridine reductase 1
[3] = molecular target: T1, Pteridine reductase 1 (Leishmania major) (UniProt Q01782); test: Inhibition of Leishmania major pteridine reductase 1 at 50 uM using di-hydrobiopterine as substrate in presence of NADPH relative to control
T1 sequence (whole entry): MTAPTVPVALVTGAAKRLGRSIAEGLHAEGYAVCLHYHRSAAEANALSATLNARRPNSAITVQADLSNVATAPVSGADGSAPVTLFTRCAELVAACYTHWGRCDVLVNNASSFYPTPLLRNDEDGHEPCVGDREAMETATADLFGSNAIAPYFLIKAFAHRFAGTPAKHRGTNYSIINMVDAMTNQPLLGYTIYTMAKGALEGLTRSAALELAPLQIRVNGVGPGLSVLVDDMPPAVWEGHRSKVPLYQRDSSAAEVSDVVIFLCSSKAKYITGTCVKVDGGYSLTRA
How it was run: (§1)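 Photometric PTR1 assay with NADPH and dihydrobiopterin substrate. H₄B formation is coupled non-enzymatically to cytochrome c reduction, read as signal increase at 550 nm.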

Trypanosoma brucei [4] = test: Inhibition of N-terminal His-tagged Trypanosoma brucei pteridine reductase 1 at 50 uM using di-hydrobiopterine as substrate measured at 1 min interval for 50 mins in presence of NADPH relative to control; how it was run: as §1
[5] = Cytotoxicity against human U2OS cells assessed as reduction in cell number; type: cell-based
Cytochrome P450 2D6 = Cytochrome P450 2D6 (Homo sapiens, UniProt P10635); test: Inhibition of human CYP2D6 expressed in baculovirus infected insect cells using beetle D-luciferin as substrate preincubated for 30 mins followed by NADPH addition and measured after 30 mins by CYP450-Glo assay
Sequence of Cytochrome P450 2D6 (P10635 whole entry): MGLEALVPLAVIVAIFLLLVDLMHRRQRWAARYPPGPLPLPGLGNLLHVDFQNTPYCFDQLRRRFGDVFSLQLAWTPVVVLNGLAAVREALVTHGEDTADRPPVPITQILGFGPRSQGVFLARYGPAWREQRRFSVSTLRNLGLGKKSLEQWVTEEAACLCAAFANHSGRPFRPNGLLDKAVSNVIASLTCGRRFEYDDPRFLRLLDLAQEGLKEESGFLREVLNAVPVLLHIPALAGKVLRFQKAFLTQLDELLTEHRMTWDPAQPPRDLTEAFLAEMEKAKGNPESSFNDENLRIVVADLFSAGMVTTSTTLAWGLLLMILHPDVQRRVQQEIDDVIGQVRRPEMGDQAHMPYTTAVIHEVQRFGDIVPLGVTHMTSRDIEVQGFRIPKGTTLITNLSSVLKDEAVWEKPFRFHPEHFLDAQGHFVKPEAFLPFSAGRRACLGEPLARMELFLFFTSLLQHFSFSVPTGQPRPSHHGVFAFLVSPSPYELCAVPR

[6] = molecular target: Voltage-gated inwardly rectifying potassium channel KCNH2 (Homo sapiens, UniProt Q12809); test: Displacement of Tracer Red from human ERG by fluorescence polarization assay
Sequence of Voltage-gated inwardly rectifying potassium channel KCNH2 (Q12809 whole entry): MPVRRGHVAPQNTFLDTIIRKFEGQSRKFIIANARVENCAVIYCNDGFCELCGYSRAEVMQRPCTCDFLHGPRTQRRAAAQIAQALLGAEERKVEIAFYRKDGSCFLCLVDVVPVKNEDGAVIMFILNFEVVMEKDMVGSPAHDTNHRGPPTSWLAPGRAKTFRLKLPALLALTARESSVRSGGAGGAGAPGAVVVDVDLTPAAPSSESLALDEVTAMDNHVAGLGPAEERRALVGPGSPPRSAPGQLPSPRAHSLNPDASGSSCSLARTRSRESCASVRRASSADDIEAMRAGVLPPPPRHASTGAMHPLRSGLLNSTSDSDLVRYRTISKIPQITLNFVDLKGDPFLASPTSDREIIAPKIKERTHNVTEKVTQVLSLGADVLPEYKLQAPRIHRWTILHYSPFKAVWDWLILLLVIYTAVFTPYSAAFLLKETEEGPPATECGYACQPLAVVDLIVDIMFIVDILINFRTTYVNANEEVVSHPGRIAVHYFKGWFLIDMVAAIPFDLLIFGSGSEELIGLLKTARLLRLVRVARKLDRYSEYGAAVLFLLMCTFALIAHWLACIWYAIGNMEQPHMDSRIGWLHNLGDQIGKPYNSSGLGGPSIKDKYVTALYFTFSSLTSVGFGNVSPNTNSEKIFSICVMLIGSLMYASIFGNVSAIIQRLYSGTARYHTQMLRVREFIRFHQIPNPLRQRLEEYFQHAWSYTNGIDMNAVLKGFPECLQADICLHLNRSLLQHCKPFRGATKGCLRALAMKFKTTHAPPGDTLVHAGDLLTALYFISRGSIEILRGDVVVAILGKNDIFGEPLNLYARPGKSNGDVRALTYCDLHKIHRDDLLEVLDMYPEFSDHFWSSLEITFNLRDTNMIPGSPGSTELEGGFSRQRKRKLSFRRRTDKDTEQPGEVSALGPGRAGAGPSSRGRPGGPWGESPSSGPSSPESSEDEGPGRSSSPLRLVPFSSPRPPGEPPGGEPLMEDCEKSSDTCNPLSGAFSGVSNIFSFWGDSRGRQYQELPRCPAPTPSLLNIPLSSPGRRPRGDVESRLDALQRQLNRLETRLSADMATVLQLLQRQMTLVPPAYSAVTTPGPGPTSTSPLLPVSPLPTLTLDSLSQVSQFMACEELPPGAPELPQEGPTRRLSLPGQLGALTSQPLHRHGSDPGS

Leishmania infantum = test: Growth inhibition of luciferase expressing Leishmania infantum axenic amastigotes infected in human THP1 cells at 10 uM measured after 72 hrs by steady-glo luminescence assay relative to control; type: organism-based; conditions: for inhibition at 10 µM: Leishmania infantum, THP-1, 72 h, read-out: GI; for growth inhibition (GI): leishmania infantum, 72 h, 10 µM
Cytochrome P450 2C9 = Cytochrome P450 2C9 (Homo sapiens, UniProt P11712); test: Inhibition of human CYP2C9 expressed in baculovirus infected insect cells using beetle D-luciferin as substrate preincubated for 30 mins followed by NADPH addition and measured after 30 mins by CYP450-Glo assay
Sequence of Cytochrome P450 2C9 (P11712 whole entry): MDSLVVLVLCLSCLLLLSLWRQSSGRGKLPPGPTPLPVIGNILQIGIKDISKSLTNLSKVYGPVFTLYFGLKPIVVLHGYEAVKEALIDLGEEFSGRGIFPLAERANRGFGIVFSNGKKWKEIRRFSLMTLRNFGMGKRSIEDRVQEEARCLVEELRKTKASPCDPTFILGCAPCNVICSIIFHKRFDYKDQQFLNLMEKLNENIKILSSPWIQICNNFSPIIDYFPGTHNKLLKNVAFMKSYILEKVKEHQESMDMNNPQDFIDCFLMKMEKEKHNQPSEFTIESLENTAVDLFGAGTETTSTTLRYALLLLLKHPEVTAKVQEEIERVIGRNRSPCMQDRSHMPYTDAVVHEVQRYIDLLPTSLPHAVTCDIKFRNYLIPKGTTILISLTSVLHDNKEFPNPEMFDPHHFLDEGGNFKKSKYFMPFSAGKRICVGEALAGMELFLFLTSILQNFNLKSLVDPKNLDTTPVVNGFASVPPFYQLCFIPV

[7] = Mitochondrial toxicity in human 786-O cells measured after 6 hrs by MitoTracker Red chloromethyl-X-rosamine based assay; type: cell-based, 786-0
Cytochrome P450 1A2 = molecular target: T2, Cytochrome P450 1A2 (Homo sapiens, UniProt P05177); test: Inhibition of human CYP1A2 expressed in baculovirus infected insect cells using beetle D-luciferin as substrate preincubated for 30 mins followed by NADPH addition and measured after 30 mins by CYP450-Glo assay
T2 sequence (P05177 whole entry): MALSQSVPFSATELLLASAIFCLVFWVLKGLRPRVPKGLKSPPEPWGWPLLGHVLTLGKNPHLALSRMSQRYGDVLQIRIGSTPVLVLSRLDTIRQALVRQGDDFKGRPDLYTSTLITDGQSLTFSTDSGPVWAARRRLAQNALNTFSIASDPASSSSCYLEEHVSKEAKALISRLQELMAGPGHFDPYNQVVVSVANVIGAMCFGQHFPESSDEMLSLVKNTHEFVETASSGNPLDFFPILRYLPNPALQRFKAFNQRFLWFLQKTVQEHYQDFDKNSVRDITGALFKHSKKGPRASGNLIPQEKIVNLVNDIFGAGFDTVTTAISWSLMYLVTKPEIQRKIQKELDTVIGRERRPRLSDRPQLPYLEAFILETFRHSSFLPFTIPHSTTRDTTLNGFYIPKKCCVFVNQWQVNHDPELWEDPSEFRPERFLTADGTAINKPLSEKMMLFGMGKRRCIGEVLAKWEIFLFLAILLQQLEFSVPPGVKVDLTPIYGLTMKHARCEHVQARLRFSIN

Trypanosoma cruzi = test: Growth inhibition of trypomastigote form of Trypanosoma cruzi Y infected in human U2OS cells at 50 uM measured after 72 hrs by DRAQ5 DNA dye based confocal microscopic analysis relative to control; type: organism-based; conditions: Trypanosoma cruzi, Y, U2OS, read-out: GI
[8] = Cytotoxicity against human A549 cells after 48 hrs by Celltiter-glo assay; type: cell-based
Cytochrome P450 2C19 = Cytochrome P450 2C19 (Homo sapiens, UniProt P33261); test: Inhibition of human CYP2C19 expressed in baculovirus infected insect cells using beetle D-luciferin as substrate preincubated for 30 mins followed by NADPH addition and measured after 30 mins by CYP450-Glo assay
Sequence of Cytochrome P450 2C19 (P33261 whole entry): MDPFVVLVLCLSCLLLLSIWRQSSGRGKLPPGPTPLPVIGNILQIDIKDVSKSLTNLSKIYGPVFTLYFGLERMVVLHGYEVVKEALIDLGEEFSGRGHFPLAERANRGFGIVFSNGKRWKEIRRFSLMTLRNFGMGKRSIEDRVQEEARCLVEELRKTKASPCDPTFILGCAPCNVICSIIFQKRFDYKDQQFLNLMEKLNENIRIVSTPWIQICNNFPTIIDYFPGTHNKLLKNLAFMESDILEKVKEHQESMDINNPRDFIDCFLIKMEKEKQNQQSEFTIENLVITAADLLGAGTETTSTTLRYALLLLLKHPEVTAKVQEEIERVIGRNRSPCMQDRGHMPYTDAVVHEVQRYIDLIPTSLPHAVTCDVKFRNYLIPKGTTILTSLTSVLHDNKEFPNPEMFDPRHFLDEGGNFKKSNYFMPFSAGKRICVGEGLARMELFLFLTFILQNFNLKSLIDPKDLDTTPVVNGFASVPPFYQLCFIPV

Trypanosoma brucei [9] = test: Growth inhibition of Trypanosoma brucei bloodstream forms at 10 uM measured after 72 hrs by resazurin-based fluorescence assay relative to control; type: organism-based; conditions: Trypanosoma brucei, read-out: GI
[10] = Cytotoxicity against human THP1 cells after 72 hrs by MTT assay; type: cell-based, THP-1; conditions: read-out: NOAEL
Pteridine reductase 1 = molecular target: T3, Pteridine reductase 1 (Leishmania major, UniProt Q01782); test: Inhibition of Leishmania major pteridine reductase 1 using di-hydrobiopterine as substrate in presence of NADPH; how it was run: as §1
T3 sequence (Q01782 whole entry): T1 sequence (whole entry)

[11] = Inhibition of N-terminal His-tagged Trypanosoma brucei pteridine reductase 1 using di-hydrobiopterine as substrate measured at 1 min interval for 50 mins in presence of NADPH; how it was run: as §1
Trypanosoma brucei [12] = test: Inhibition of PTR1 in Trypanosoma brucei bloodstream forms assessed as potentiation of methotrexate-induced parasitic cell growth inhibition by measuring potentiation index at 10 uM measured after 72 hrs by resazurin-based fluorescence assay relative to control (methotrexate); type: functional
How it was run: (§2)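 Bloodstream-form T. brucei resazurin assay: 72 h at 37 °C, 5% CO₂, then fluorescence at ex 540/em 620 nm. Benzothiazole was tested at 10 μM alone and with 4 μM methotrexate. The index is the combination's activity divided by the sum of the activities of 10 μM benzothiazole and 4 μM methotrexate given separately.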

Trypanosoma brucei [13] = test: Inhibition of PTR1 in Trypanosoma brucei bloodstream forms assessed as potentiation of methotrexate-induced parasitic cell growth inhibition at 10 uM measured after 72 hrs by resazurin-based fluorescence assay (reference value: 19 +/- 6%); how it was run: as §2

Structure (SMILES)	IC50 (Cytochrome P450 3A4) [µM]	Ratio IC50 [2]	inhibition [3]	inhibition (Trypanosoma brucei [4]) [%]	GI50 [5] [µM]	IC50 (Cytochrome P450 2D6) [µM]	IC50 [6] [µM]	IC50 (Cytochrome P450 2C9) [µM]	IC50 at 6 h [7] [µM]	IC50 (Cytochrome P450 1A2) [µM]	inhibition at 50 µM (Trypanosoma cruzi) [%]	GI50 at 48 h [8] [µM]	IC50 (Cytochrome P450 2C19) [µM]	inhibition at 10 µM (Trypanosoma brucei [9]) [%]	MNTC at 72 h [10] [µM]	IC50 [11] [µM]	Ratio (Trypanosoma brucei [12])	IC50 (Pteridine reductase 1; read-out: IC50) [µM]	growth inhibition (GI) (Leishmania infantum)	growth inhibition (GI) (Trypanosoma brucei [13]) [%]	also measured
Nc1nc2c(O)cc(C(=O)NCc3ccc(Cl)c(Cl)c3)cc2s1	> 25	2 to 100	8.7%	11.8	> 25	> 25	> 25	> 25	> 25	> 25	42	> 25	> 25	> 60	> 25	–	–	–	–	–	EC50 (Trypanosoma brucei [1]): 5.9 µM; inhibition at 10 µM (Leishmania infantum): 24%
COc1ccc(CN(Cc2ccc(Cl)c(Cl)c2)C(=O)c2ccc3nc(N)sc3c2)cc1OC	< 10	2 to 100	inactive	> 60	> 25	< 10	> 25	< 10	10 to 25	> 25	47.9	> 25	< 10	> 60	10 to 25	15.9	–	–	–	–	EC50 (Trypanosoma brucei [1]): 9.7 µM; IC50 (Pteridine reductase 1): Not Active; inhibition at 10 µM (Leishmania infantum): 9%
COC(=O)c1ccc(CSc2ccc3nc(N)sc3c2)cc1	< 10	2 to 100	> 60%	> 60	> 25	< 10	> 25	< 10	> 25	10 to 25	23	> 25	< 10	7 to 17	10 to 25	0.92	2.7	47.6	Non-Toxic	69	–
Nc1nc2ccc(SC(F)(F)F)cc2s1	> 25	2 to 100	> 60%	> 60	> 25	> 25	10 to 25	> 25	> 25	> 25	37.4	< 10	> 25	11	10 to 25	0.5	1.1	1.9	Non-Toxic	33	–
COC(=O)C1CCN(C(=O)c2ccc(CSc3ccc4nc(N)sc4c3)cc2)CC1	< 10	2 to 100	> 60%	> 60	> 25	< 10	> 25	> 25	> 25	> 25	16.3	> 25	< 10	42 to 53	> 25	0.93	1.3	15.1	Non-Toxic	93	–
N#Cc1ccc(COc2ccc3nc(N)sc3c2)cc1	10 to 25	2 to 100	> 60%	> 60	> 25	> 25	> 25	> 25	> 25	> 25	15.4	10 to 25	< 10	21 to 27	10 to 25	0.67	2	86.5	Non-Toxic	80	–
